Screens (PubChem BioAssay)
MKP-1 inh – MKP-1 phosphatase inhibitors, primary screen, biochemical, in vitro | Dual specificity protein phosphatase 1 (Homo sapiens), P28562 | recombinant MKP-1, OMFP hydrolysis fluorescence | inhibition, %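 (compounds tested at a single concentration somewhere between 10 and 100 µM)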 | hit rate 0.15% among 65,000;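 active = inhibition above about 50%, limit read from the data; inconclusive = inhibition over screen mean plus 3 SD, below that limit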;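 also: 0% = DMSO max control wells and 100% = wells with enzyme stopped by NaOH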
Target sequence (P28562 whole entry, looked up): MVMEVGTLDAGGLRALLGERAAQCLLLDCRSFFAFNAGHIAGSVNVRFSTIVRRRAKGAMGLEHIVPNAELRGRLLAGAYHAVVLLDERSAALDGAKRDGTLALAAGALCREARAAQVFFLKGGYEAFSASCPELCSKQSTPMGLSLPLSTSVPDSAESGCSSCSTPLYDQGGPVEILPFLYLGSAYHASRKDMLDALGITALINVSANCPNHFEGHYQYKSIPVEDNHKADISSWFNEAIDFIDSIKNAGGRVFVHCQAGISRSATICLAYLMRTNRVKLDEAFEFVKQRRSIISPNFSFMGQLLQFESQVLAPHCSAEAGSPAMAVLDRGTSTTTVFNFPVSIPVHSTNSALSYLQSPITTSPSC
E coli WT exp – growth inhibitors of wild-type E. coli, primary screen, strain BW25113, expanded library, OD600; hit rate 0.15% among 98,000; growth inhibition, % at 100 µM; OD600 absorbance; AID 710, 2007;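 active = growth inhibition above about 50% at one test dose, limit read from the data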;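 also: growth measured after 20 h incubation at 37 °C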
Ecoli tolC – growth inhibitors of E. coli tolC mutant, primary screen, strain BW25113 ΔtolC::kan, 384-well; AID 573, 2007; hit rate 2.2% among 65,000; OD615; growth inhibition, % at 10 µM (by protocol);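 active = growth inhibition at or above a cutoff equal to the mean over every tested compound plus 3 SD, cut at about 60% in these data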;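 also: growth measured after 20 h incubation at 37 °C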
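Material: E. coli BW25113 ΔtolC::kan, tolC deletion mutant strain. Measure: percent growth inhibition. Schedule: 37 °C, 20 h exposure. Doses: single-point testing at 10 µM. Signal: A615 absorbance measurement. Buffer or medium: kanamycin-containing LB broth (50 µg/mL).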
Cdc25B block – inhibitors of Cdc25B phosphatase catalytic domain, primary screen, biochemical, OMFP fluorescence | inhibition, %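 (compounds tested at 10 µM final in the well)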 | M-phase inducer phosphatase 2 (Homo sapiens), P30305 | AID 368, 2006 | recombinant Cdc25B, OMFP fluorescence Ex485/Em525 | hit rate 0.1% among 65,000; in the data active = inhibition above about 50%
HePTP inhibitor – inhibitors of human HePTP phosphatase, primary screen, biochemical, absorbance, leukemia target | Tyrosine-protein phosphatase non-receptor type 7 (Homo sapiens), P35236 | recombinant HePTP phosphatase activity, OD absorbance | inhibition, % at 20 µM | hit rate 0.64% among 110,000 | AID 521, 2006; in the data active = inhibition above about 50%; inconclusive = no clear call, values can overlap the other calls;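 also: plate controls were vehicle for no effect and reference inhibitor for full effect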
Target sequence (P35236 whole entry, looked up): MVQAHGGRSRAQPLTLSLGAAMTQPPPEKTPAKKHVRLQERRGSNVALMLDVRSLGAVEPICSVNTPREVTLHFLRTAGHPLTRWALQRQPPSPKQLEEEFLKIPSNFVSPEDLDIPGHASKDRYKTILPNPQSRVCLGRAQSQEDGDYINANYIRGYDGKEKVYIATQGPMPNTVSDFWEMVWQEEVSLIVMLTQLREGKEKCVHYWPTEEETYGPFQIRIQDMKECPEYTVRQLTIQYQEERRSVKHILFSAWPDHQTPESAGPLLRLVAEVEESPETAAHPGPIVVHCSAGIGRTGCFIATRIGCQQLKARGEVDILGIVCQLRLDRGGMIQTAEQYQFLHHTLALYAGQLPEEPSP
MMP13 inh – human MMP13 inhibitors, primary screen, biochemical, FRET peptide cleavage | Collagenase 3 (Homo sapiens), P45452 | MMP-13 fTHP FRET cleavage, Mca fluorescence | inhibition, % at 4 µM | hit rate 0.07% among 65,000 | AID 570, 2006;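 active = inhibition above the mean of compound-free control plate wells plus 3 SD, cut at about 14% in these data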;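 also: 0% = DMSO wells and 100% = wells with reference MMP-13 inhibitor after basal subtraction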
Numbers without * were called inactive; ? = inconclusive; · = not tested or not shown. The entries come from a sample that favours hits as a whole.

SMILES | MKP-1 inh | E coli WT exp | Ecoli tolC | Cdc25B block | HePTP inhibitor | MMP13 inh
S=c1[nH]nc(-c2cccc(Br)c2)n1-c1ccccc1 | · | · | · | · | 7.6 | ·
CCc1ccccc1NC(=O)C1CC(=O)N(c2cccc([N+](=O)[O-])c2)C1 (centres undefined) | · | · | · | · | 5.4 | ·
O=C(C1CCCCC1)N1CCC(c2nc3c(nnn3Cc3c(F)cccc3Cl)c(=O)[nH]2)CC1 | 8.0 | · | 89.2* | -4.3 | -1.7 | -4.4
COc1cc(OC)c(OC)cc1CN1CCN(C(=O)c2ccc([N+](=O)[O-])cc2)CC1 | · | · | · | · | 4.5 | ·
O=C1NC(=O)C(=Cc2ccc(OC(=O)c3cccc([N+](=O)[O-])c3)cc2)C(=O)N1 | · | · | · | · | -15.4 | ·
CCc1cccc(NC(=O)Cn2ncn3c(cc4ccccc43)c2=O)c1 | 6.5 | -21.0 | 0.8 | -4.0 | 22.8 | -5.8
CN(C(=S)Nc1ccccc1)c1ccccc1 | · | · | · | · | 102.5* | ·
COc1ccccc1N1CCN(CCCNC(=O)Nc2ccccc2C)CC1 | -0.1 | 6.0 | -16.3 | -4.8 | 4.8 | 3.0
COc1ccc(NC(=O)Cn2c(=O)sc3ccccc32)cc1 | · | 3.0 | · | · | · | ·
CC1CN(c2nc3c(c(=O)n(Cc4ccc(Cl)c(Cl)c4)c(=O)n3C)n2C)CC(C)O1 (centres undefined) | 12.0 | -1.0 | 86.8* | 0.4 | 8.5 | -1.9
O=C(/C=C/c1ccco1)Nc1ccc(Cl)cc1Cl | · | · | · | · | 8.4 | ·
O=C1CN(C(=O)c2ccc(Br)o2)C(c2ccccc2)c2cc(Cl)ccc2N1 (centres undefined) | 8.5 | -6.0 | 85.2* | -5.8 | 1.3 | -1.1
O=C(c1sc2ccccc2c1Cl)N1CCN(Cc2ccccc2)CC1 | · | · | · | · | 102.7* | ·
N#CCSc1n[nH]c2nc3c(c(=O)n12)C1(CCCC1)Cc1ccccc1-3 | 29.9 | 7.0 | 97.7* | -5.2 | 2.4 | -92.2
CCOc1ccc(-c2[nH]ncc2Oc2ccccc2OC)c(O)c1 | 12.8 | 6.0 | 94.4* | -5.6 | 8.5 | 0.4
O=C(CCCOc1ccc(Cl)cc1Cl)N1CCN(c2ccccn2)CC1 | 5.9 | -11.0 | 73.2* | -14.9 | 2.6 | 0.6
Clc1ccc(-n2ncc3c(N4CCCCCC4)ncnc32)cc1 | 3.9 | -7.0 | 10.9 | -5.4 | 4.6 | -2.8
N#CC1=C(N)NC(SCC(=O)c2ccc(Cl)cc2)=C(C#N)C12CCCC2 | · | -1.0 | · | · | 104.3* | ·
Cc1c(NC(=O)CN(c2ccc(Oc3ccccc3)cc2)S(C)(=O)=O)c(=O)n(-c2ccccc2)n1C | · | · | · | · | -2.3 | ·
Cc1cccc(C)c1OCC(=O)Nc1ccc(Br)cc1C(=O)O | · | · | · | · | 5.3 | ·
C=CCN1C(=O)/C(=C\c2ccc(-c3ccc(C(=O)O)cc3)o2)C(=O)NC1=S | · | · | · | · | 102.3* | ·
CCOc1ccccc1N1CCN(Cc2ccco2)CC1 | · | -4.0 | · | · | · | ·
O=C1N=c2ccc(Cl)cc2=C1c1sc(NS(=O)(=O)Cc2ccccc2)nc1O | · | · | · | · | 7.3 | ·
CCOC(=O)Cc1nnc(Nc2ccc(OC)cc2)c2ccccc12 | · | · | · | · | 3.6 | ·
O=C(O)c1ccc(NC(=O)c2cc(NC(=O)c3ccc(C(=O)O)cc3)cc(C(=O)Nc3ccc([N+](=O)[O-])cc3)c2)cc1 | · | · | · | · | 100.9* | ·
SMILES | MKP-1 inh | E coli WT exp | Ecoli tolC | Cdc25B block | HePTP inhibitor | MMP13 inh
c1ccc(-c2csc(N3CCOCC3)n2)cc1 | · | 5.0 | · | · | · | ·
O=C(CSCc1n[nH]c(=O)[nH]1)NCCOc1cccc(Oc2ccccc2)c1 | 9.8 | 4.0 | 6.4 | -8.2 | -3.9 | 15.3*
O=C(O)CCN1C(=O)/C(=C/c2ccc(-c3ccccc3[N+](=O)[O-])o2)SC1=S | · | · | · | · | 69.7* | ·
CN(C1=NC(=O)S/C1=C\c1ccc([N+](=O)[O-])cc1)c1ccc(O)cc1 | · | · | · | · | 55.8* | ·
COc1ccc(NC(=O)c2nc[nH]c2C(=O)Nc2ccc(OC)cc2)cc1 | · | · | · | · | -0.4 | ·
C/C(=N\OCC(=O)N=Nc1c(O)n(CN2CCN(C)CC2)c2ccccc12)c1ccccc1 | · | · | · | · | 3.5 | ·
OC(COc1ccc(C23CC4CC(CC(C4)C2)C3)cc1)CN1CCN(c2ccccn2)CC1 (centres undefined) | · | · | · | · | 2.6 | ·
O=C(CN1CCN(c2nc(-c3ccc(F)cc3)cs2)CC1)NCc1ccc2c(c1)OCO2 | 16.4 | -4.0 | 80.3* | -5.0 | 7.3 | 0.7
O=C(/C=C/c1ccco1)Nc1ccc(Cl)cc1C(=O)O | · | · | · | · | 101.5* | ·
Cc1cc(Cl)ccc1OC(C)C(=O)Nc1c(Cl)cccc1Cl (centres undefined) | · | · | · | · | 1.0 | ·
CCC1=NN(C(=O)c2ccc(OC)cc2)C(O)(c2ccncc2)C1 (centres undefined) | · | · | · | · | 103.9* | ·
CC(C)(C)c1ccc(CSc2nnc(-c3ccccn3)n2Cc2ccco2)cc1 | · | -23.0 | · | · | · | ·
N#Cc1cn(Cc2cccc(Cl)c2)c2ccccc12 | 0.4 | 2.0 | 97.1* | -6.2 | 1.6 | -1.6
Cc1cccc(Cn2c(=O)c3c(nc4n3CCCN4Cc3ccccc3)n(C)c2=O)c1 | -0.5 | -4.0 | 73.7* | -3.6 | 4.5 | 1.6
COC(=O)c1c(C)oc2ccc(OC(=O)c3ccc(Br)cc3)cc12 | · | · | · | · | 103.5* | ·
CN(Cc1ccccc1)C(=O)c1nn2c(C(F)(F)F)cc(-c3ccccc3)nc2c1Cl | · | · | · | · | -2.0 | ·
c1ccc(-c2csc(N3CCN(c4ccccn4)CC3)n2)cc1 | 4.5 | -16.0 | 88.1* | -1.6 | -4.4 | 3.0
Cc1ccc2nc3nc(C)cc(C)c3c(N)c2c1 | · | · | · | · | -5.5 | ·
Cc1cccc(Cc2c(C)nc3c(C(=O)NCc4ccco4)cnn3c2C)c1 | 18.7 | 7.0 | 75.2* | -20.0 | -0.2 | -50.0
CCN(CCCNC(=O)c1[nH]c(C)c(C(C)=O)c1C)c1cccc(C)c1 | 7.8 | -4.0 | 98.5* | 7.8 | 3.0 | -8.4
Cc1c(-c2nc(N)nc(Nc3ccccc3)n2)oc2ccccc12 | 6.6 | -13.0 | 98.4* | -6.8 | -2.1 | -1.1
COc1ccc(Nc2nc(-c3cccs3)cs2)c(OC)c1 | · | -11.0 | · | · | · | ·
C/C(CCc1oc2ccccc2c1-c1ccc(C)o1)=N/O | 22.0 | 8.0 | 97.5* | 6.2 | 7.1 | -2.4
CNC(=O)OCc1ccc(-c2ccc(Cl)cc2)o1 | · | · | · | · | 6.0 | ·
CC(=O)c1ccc(NC(=O)Nc2ncn(Cc3cccc(C)c3)n2)cc1 | 23.8 | -13.0 | -3.3 | 0.1 | -4.8 | 1.8
Cc1nc2sc(C(=O)c3ccc(F)cc3)c(N)c2c(C)c1C(=O)Nc1ccccc1 | · | · | · | · | 10.1 | ·
O=C1N=c2ccccc2=C1c1s/c(=N/N=C2/C(=O)Nc3ccccc32)n(-c2ccc(O)cc2)c1O | · | · | · | · | 97.9* | ·
CCc1cccc(NC(=O)c2cnccn2)c1 | · | · | · | · | -9.7 | ·
